# Columns and labels:
# Oryctolagus cuniculus = organism: Oryctolagus cuniculus; assay: Calcium channel blocking activity in rabbit; assay type: functional
# How it was run: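 Thoracic aorta strips from male New Zealand rabbits (1.8–2.4 kg) in Krebs PSS at 37 °C, gassed 95% O2/5% CO2, pH 7.35. Contracted with high-K+ (100 mM KCl, NaCl reduced equimolar) Krebs. At plateau tension, increasing concentrations added cumulatively. Relaxation normalized to initial tension. IC50 by logit transformation of concentration-response curves.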
# Rattus norvegicus [1] = assay: Percent decrease in blood pressure in hypertensive rat at 60 mg/kg po; assay type: functional
# How it was run: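 Spontaneously hypertensive rats dosed orally. Read-out was percent fall in blood pressure.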
# Rattus norvegicus [2] = assay: Percent decrease in blood pressure in hypertensive rat at 16 mg/kg po; assay type: functional
# How it was run: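 Spontaneously hypertensive rats dosed orally. Blood pressure read-out expressed as percent decrease. Test agents were given […] po.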
# [3] = target: Voltage-dependent L-type calcium channel subunit alpha-1C (Canis lupus familiaris); assay: Reduction in amplitude of calcium-dependent slow-response action potential by blocking voltage sensitive calcium channel
Compound,IC50 (Oryctolagus cuniculus) [µM],also measured
CO/C(O)=C1\C(C)=Nc2ccccc2SC1c1ccccc1C(F)(F)F (stereo unspecified),12,–
COC(=O)C1=C(C)NC(C)=C(C(=O)OC)C1c1ccccc1[N+](=O)[O-] [NIFEDIPINE],0.001,Decrease (Rattus norvegicus [2]): 25%
CC1=Nc2ccccc2SC(c2cccc([N+](=O)[O-])c2)/C1=C(\O)OC(C)C (stereo unspecified),0.5,–
CO/C(O)=C1\C(C)=Nc2ccccc2SC1c1ccc([N+](=O)[O-])cc1 (stereo unspecified),3,–
CO/C(O)=C1\C(C)=Nc2ccccc2S(=O)(=O)C1c1ccccc1 (stereo unspecified),10,–
CO/C(O)=C1\C(C)=Nc2ccccc2SC1c1cccc([N+](=O)[O-])c1 (stereo unspecified),1.2,IC50 [3]: 0.14 µM

# Second part, led by results:
IC50 (Oryctolagus cuniculus) [µM],Compound,also measured
0.3,CO/C(O)=C1\C(C)=Nc2ccccc2SC1c1ccccc1[N+](=O)[O-] (stereo unspecified),–
1,COc1ccc([C@@H]2Sc3ccccc3N(CCN(C)C)C(=O)[C@@H]2OC(C)=O)cc1 [DILTIAZEM],Decrease (Rattus norvegicus [1]): 10%
22,CO/C(O)=C1\C(C)=Nc2ccccc2SC1c1ccc(OC)cc1 (stereo unspecified),–
0.4,CCO/C(O)=C1\C(C)=Nc2ccccc2SC1c1cccc([N+](=O)[O-])c1 (stereo unspecified),–
1.1,COC(=O)C1=C(C)N(CCN(C)C)c2ccccc2SC1c1cccc([N+](=O)[O-])c1 (stereo unspecified),–
1.6,CCO/C(O)=C1\C(C)=Nc2ccccc2NC1c1cccc([N+](=O)[O-])c1 (stereo unspecified),–
1.7,CO/C(O)=C1\C(C)=Nc2ccccc2SC1c1ccccc1 (stereo unspecified),–

# Reference: ChEMBL document CHEMBL1123712, “Synthesis and biological activity of novel calcium channel blockers: 2,5-dihydro-4-methyl-2-phenyl-1,5-benzothiazepine-3-carboxylic acid esters and 2,5-dihydro-4-methyl-2-phenyl-1,5-benzodiazepine-3-carboxylic acid esters” (J Med Chem, 1987)
